The results in this text go back to ChEMBL document CHEMBL4002589, “Tri- and Tetrasubstituted Pyridinylimidazoles as Covalent Inhibitors of c-Jun N-Terminal Kinase 3” (J Med Chem, 2017).

Activity calls are given as the source filed them. The rule behind the calls is not given here. Some results are limits rather than exact numbers.

Series [1] deals with Mitogen-activated protein kinase 10 (Homo sapiens, UniProt P53779). In words: Inhibition of recombinant 6x-His-tagged JNK3 (39 to 402 residues) (unknown origin) expressed in Escherichia coli BL21(DE3) assessed as reduction in ATF2 phosphorylation measured after 50 mins by ELISA. (In general: In an ELISA, binding on a coated surface is turned into a signal by an enzyme label.)

The target of series [2] is Mitogen-activated protein kinase 14 (Homo sapiens, UniProt Q16539). In words: Inhibition of GST-His tagged human p38alpha expressed in Escherichia coli assessed as reduction in ATF2 phosphorylation measured after 60 mins by ELISA. An outline of the steps: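 ELISA kinase assays run in parallel for JNK3 and p38α, with 60 min incubation. IC50 values are the mean of three experiments.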

Series [3] is described as follows: Drug metabolism in human liver microsomes at 100 uM preincubated with NADPH regenerating system for 5 mins followed by addition of liver microsomes measured after 180 mins by LC-MS analysis. The conditions noted are these: read-out: Drug metabolism. Format: ADME, microsome. On the technique in general: Liver microsomes are vesicles of endoplasmic reticulum, rich in cytochrome P450 enzymes.

For series [4], the target named is Angiopoietin-1 receptor (Homo sapiens) (UniProt Q02763). The experiment in a line: Inhibition of human wild type C-terminal GST-His-tagged TIE2 expressed in Sf9 cells assessed as residual activity at 0.5 uM relative to control. An outline of the steps:
(§1)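 Each inhibitor is tested at a single concentration, 1 µM or 0.5 µM depending on the compound. Results are reported as residual kinase activity.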

Series [5] can be described thus: Glutathione reactivity at 10 uM after 54 mins in presence of 5 mM GSH by HPLC method. An outline of the steps: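 Test compound (10 µM) is incubated with glutathione (5 mM) under conditions like those of the kinase activity assay (max. concentration 10 µM, 54 min, 37°C).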
For series [6], the target named is MAP kinase-activated protein kinase 2 (Homo sapiens) (UniProt P49137). In words: Inhibition of human MAPKAPK2 expressed in Sf9 cells assessed as residual activity at 0.5 uM relative to control. An outline of the steps:
as §1

Series [7] deals with Casein kinase I isoform delta (Homo sapiens) (UniProt P48730). The experiment in a line: Inhibition of CK1 delta (unknown origin) assessed as residual activity at 0.5 uM. An outline of the steps: as §1
Series [8] deals with Mitogen-activated protein kinase 10 (Homo sapiens), P53779 [C154A]. In words: Covalent binding affinity to JNK3 C154A mutant (unknown origin) at 5 molar excess after 1 hr by LC-muESI-QTOF mass spectrometry. An outline of the steps: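 Intact-protein mass spectrometry with a JNK3 mutant carrying Cys-154→Ala. Inhibitor is incubated with the protein. Unbound and reversibly bound ligand are removed by chromatography and by a high declustering potential before ionization. The protein is then analysed by LC-µESI-QTOF to look for a mass shift from a covalent adduct.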
Sequence of Mitogen-activated protein kinase 10 (Homo sapiens), P53779 [C154A] (P53779 whole entry C154A): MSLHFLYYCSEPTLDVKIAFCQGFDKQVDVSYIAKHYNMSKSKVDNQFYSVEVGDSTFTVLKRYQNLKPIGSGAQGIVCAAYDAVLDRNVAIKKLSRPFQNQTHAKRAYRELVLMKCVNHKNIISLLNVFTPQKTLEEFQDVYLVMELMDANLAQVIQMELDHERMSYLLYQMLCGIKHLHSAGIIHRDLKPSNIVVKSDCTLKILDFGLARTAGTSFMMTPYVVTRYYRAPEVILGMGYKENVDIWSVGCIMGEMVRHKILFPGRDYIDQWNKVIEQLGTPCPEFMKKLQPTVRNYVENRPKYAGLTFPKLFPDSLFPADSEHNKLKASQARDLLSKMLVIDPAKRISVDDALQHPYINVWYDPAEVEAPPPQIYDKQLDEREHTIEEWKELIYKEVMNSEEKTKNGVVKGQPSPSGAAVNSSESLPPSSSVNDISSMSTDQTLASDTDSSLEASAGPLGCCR

Sequence of Mitogen-activated protein kinase 14 (Q16539 whole entry): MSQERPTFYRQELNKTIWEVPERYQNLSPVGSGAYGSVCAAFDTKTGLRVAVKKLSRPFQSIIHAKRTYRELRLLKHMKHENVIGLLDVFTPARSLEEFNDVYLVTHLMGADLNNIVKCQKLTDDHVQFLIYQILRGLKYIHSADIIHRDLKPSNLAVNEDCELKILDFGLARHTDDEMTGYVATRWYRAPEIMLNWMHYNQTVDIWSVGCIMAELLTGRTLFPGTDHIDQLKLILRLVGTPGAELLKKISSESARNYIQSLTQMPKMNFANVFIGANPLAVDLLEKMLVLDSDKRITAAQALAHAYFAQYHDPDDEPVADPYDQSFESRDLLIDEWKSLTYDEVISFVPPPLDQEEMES
Sequence of Mitogen-activated protein kinase 10 (P53779 whole entry, the tested form may be a part): as the sequence (P53779 whole entry C154A) above, with A154C counted along it
Sequence of MAP kinase-activated protein kinase 2 (Homo sapiens) (P49137 whole entry, looked up): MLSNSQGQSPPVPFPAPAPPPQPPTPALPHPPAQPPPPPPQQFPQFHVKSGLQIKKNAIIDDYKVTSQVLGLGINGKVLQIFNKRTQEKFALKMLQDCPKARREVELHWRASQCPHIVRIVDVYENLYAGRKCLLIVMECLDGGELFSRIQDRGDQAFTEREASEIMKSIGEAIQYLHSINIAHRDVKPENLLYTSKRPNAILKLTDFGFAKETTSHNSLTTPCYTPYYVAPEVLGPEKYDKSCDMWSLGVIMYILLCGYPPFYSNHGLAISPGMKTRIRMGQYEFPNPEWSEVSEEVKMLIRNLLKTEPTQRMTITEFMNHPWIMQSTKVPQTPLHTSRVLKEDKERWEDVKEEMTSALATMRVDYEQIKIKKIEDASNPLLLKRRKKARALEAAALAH
Sequence of Casein kinase I isoform delta (Homo sapiens) (P48730 whole entry, looked up, canonical isoform): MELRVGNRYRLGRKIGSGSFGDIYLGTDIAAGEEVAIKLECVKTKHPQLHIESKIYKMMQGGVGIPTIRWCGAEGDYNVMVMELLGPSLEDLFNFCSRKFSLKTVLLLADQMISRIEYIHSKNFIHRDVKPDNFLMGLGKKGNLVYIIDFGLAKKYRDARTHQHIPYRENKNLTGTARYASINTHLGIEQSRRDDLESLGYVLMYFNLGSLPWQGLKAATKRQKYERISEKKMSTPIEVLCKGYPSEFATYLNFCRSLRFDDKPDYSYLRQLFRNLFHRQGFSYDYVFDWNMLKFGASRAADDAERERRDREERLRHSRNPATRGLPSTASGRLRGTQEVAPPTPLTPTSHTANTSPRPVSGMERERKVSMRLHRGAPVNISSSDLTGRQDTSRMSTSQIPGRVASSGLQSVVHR
Sequence of Angiopoietin-1 receptor (Homo sapiens) (Q02763 whole entry): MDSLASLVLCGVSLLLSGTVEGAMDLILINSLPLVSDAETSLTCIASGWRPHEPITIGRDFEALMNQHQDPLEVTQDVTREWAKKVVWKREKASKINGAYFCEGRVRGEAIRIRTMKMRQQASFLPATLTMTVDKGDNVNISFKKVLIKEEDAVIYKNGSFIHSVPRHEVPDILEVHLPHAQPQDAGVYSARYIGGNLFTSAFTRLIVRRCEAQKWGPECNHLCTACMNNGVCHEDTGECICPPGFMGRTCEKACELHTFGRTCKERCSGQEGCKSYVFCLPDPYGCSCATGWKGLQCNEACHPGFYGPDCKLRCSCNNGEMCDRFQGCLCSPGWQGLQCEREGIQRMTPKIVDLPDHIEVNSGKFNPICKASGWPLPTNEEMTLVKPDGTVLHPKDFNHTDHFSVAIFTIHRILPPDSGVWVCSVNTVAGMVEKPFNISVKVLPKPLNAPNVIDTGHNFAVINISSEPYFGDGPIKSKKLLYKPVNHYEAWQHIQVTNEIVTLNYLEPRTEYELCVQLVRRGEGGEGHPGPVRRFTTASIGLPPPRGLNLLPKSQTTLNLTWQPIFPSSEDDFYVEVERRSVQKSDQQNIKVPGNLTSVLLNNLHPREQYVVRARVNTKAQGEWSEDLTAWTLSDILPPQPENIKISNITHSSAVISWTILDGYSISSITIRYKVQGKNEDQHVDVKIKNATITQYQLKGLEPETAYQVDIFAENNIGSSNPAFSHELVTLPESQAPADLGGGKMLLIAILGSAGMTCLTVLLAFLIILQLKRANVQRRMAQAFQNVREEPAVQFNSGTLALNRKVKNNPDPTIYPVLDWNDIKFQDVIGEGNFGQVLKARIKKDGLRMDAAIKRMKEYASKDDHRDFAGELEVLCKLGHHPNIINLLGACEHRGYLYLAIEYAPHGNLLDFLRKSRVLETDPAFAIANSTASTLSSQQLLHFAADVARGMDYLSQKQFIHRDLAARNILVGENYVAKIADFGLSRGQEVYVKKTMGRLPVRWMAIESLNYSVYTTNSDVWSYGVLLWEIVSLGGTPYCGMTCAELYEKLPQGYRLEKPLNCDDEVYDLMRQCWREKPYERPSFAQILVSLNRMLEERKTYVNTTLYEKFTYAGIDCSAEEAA

As to `CCC(=O)Nc1cccc(C(=O)Nc2ccc(Nc3cc(-c4[nH]c(SC)nc4-c4ccc(F)cc4)ccn3)cc2)c1`, the IC50 in series [1] worked out at 2 nM; in series [2] it was 4 nM.
Taken in the same sequence, the figures for `CCC(=O)Nc1ccc(C(=O)Nc2ccc(Nc3cc(-c4c(-c5ccc(F)cc5)nc(SC)n4C)ccn3)cc2)cc1` were 27 nM and 17 nM.
In the case of `C=CC(=O)Nc1cccc(C(=O)Nc2cccc(Nc3cc(-c4c(-c5ccc(F)cc5)nc(SC)n4C)ccn3)c2)c1C`, the IC50 in series [1] turned out to be 3 nM; in series [2] it was 100 nM.
`C=CC(=O)Nc1cccc(C(=O)Nc2ccc(Nc3cc(-c4c(-c5ccc(F)cc5)nc(SC)n4C)ccn3)cc2)c1`: the metabolised at 3 h, 100 µM in series [3] worked out at 13%. Further, the Activity in series [4], in series [6] and in series [7] was 30 to 50% in each case. In series [5], the Drug metabolism entry is given as “Metabolite detected”. Besides, the concentration for half-maximal inhibition (IC50) in series [1] was found to be 0.3 nM; in series [2], 36 nM. Moreover, the outcome in series [8] was inactive.
Take `C=CC(=O)Nc1ccc(C(=O)Nc2ccc(Nc3cc(-c4[nH]c(SC)nc4-c4ccc(F)cc4)ccn3)cc2)cc1`: the IC50 in series [1] and in series [2] was 3 nM in each case.
On to `CSc1nc(-c2ccc(F)cc2)c(-c2ccnc(Nc3ccc(N)cc3)c2)[nH]1`, for which the values for the IC50 in series [1] and in series [2] were 24 nM and 17 nM, respectively.
Taken in the same sequence, the figures for `C=CC(=O)Nc1cccc(C(=O)Nc2ccc(Nc3cc(-c4c(-c5ccc(F)cc5)nc(SC)n4C)ccn3)cc2)c1C` were 2 nM and 2 nM.
Turning to `C=CC(=O)Nc1ccc(C(=O)Nc2ccc(Nc3cc(-c4c(-c5ccc(F)cc5)nc(SC)n4C)ccn3)cc2)cc1`, the figures for the IC50 in series [1] and in series [2] were 10 nM and 47 nM, respectively. In addition, the outcome in series [8] was inactive.
`C=CC(=O)Nc1ccc(C(=O)Nc2ccc(Nc3cc(-c4[nH]c(SC)nc4C)ccn3)cc2)cc1`: the IC50 in series [1] turned out to be 200 nM; in series [2], 5920 nM.
In the case of `CCC(=O)Nc1cccc(C(=O)Nc2cccc(Nc3cc(-c4c(-c5ccc(F)cc5)nc(SC)n4C)ccn3)c2)c1`, the figures for the IC50 in series [1] and in series [2] were 175 nM and 241 nM, respectively.
Turning to `CCC(=O)Nc1cccc(C(=O)Nc2ccc(Nc3cc(-c4[nH]c(SC)nc4C)ccn3)cc2)c1`, the IC50 in series [1] is 253 nM; in series [2], greater than 10000 nM.
With `CSc1nc(-c2ccc(F)cc2)c(-c2ccnc(Nc3ccc(NC(=O)c4cccc(N)c4)cc3)c2)n1C`, the IC50 in series [1] amounted to 30 nM; in series [2], 149 nM.
Taken in the same sequence, the figures for `C=CC(=O)Nc1ccc(C(=O)Nc2cccc(Nc3cc(-c4c(-c5ccc(F)cc5)nc(SC)n4C)ccn3)c2)cc1` were 4 nM and 26 nM.
As for `C=CC(=O)Nc1cccc(C(=O)Nc2cccc(Nc3cc(-c4c(-c5ccc(F)cc5)nc(SC)n4C)ccn3)c2)c1`, the IC50 in series [1] is 3 nM; in series [2], 217 nM.
Taken in the same sequence, the figures for `C=CC(=O)Nc1ccc(C(=O)Nc2ccc(Nc3cc(-c4c(-c5ccc(F)cc5)nc(SC)n4C)ccn3)c(C)c2)cc1` were 8 nM and 35 nM.
Taken in the same sequence, the figures for `CCC(=O)Nc1cccc(C(=O)Nc2ccc(Nc3cc(-c4c(-c5ccc(F)cc5)nc(SC)n4C)ccn3)cc2)c1C` were 17 nM and 38 nM.
In the case of `CCC(=O)Nc1cccc(C(=O)Nc2ccc(Nc3cc(-c4c(-c5ccc(F)cc5)nc(SC)n4C)ccn3)cc2)c1`, the IC50 in series [1] was 23 nM; in series [2], 126 nM.
For `C=CC(=O)Nc1cccc(C(=O)Nc2ccc(Nc3cc(-c4[nH]c(SC)nc4-c4ccc(F)cc4)ccn3)cc2)c1`, the concentration for half-maximal inhibition (IC50) in series [1] stood at 0.6 nM; in series [2], 0.8 nM.
Taken in the same sequence, the figures for `C=CC(=O)Nc1cccc(C(=O)Nc2ccc(Nc3cc(-c4c(-c5ccc(F)cc5)nc(SC)n4C)ccn3)c(C)c2)c1` were 2 nM and 3 nM.
On to `CCC(=O)Nc1ccc(C(=O)Nc2ccc(Nc3cc(-c4c(-c5ccc(F)cc5)nc(SC)n4C)ccn3)c(C)c2)cc1`, for which the figures for the IC50 in series [1] and in series [2] were 25 nM and 22 nM, respectively.

For orientation: IC50 means the concentration needed to halve the response being measured.
